ChEMBL document CHEMBL3785075, “Novel Water-Soluble Amphotericin B-PEG Conjugates with Low Toxicity and Potent in Vivo Efficacy” (J Med Chem, 2016)
In brackets after ≈: the same amount, converted by molar mass. Activity calls are given as the source filed them. The rule behind the calls is not given here.

Columns and labels:
[1] = Solubility of compound in saline by HPLC analysis; type: physicochemical
[2] = Chemical stability of compound in phosphate buffer saline assessed as hydrolysis after 24 hrs by HPLC analysis; type: physicochemical; settings: read-out: Drug degradation
Procedure, shortened: (§1)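 Conjugate incubated in phosphate-buffered saline; samples taken at 4 h and after prolonged incubation to 24 h; percent hydrolysis determined by HPLC.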

[3] = Chemical stability of compound in phosphate buffer saline assessed as hydrolysis after 4 hrs by HPLC analysis; type: physicochemical; procedure, shortened: as §1
[4] = tested on: Candida albicans; assay: Antifungal activity against Candida albicans after 48 hrs by CLSI-M27-A3 method; type: functional
[5] = tested on: Pichia kudriavzevii; assay: Antifungal activity against Candida krusei after 48 hrs by CLSI-M27-A3 method; type: functional
[6] = tested on: Aspergillus fumigatus; assay: Antifungal activity against Aspergillus fumigatus after 48 hrs by CLSI-M27-A3 method; type: functional
[7] = tested on: Aspergillus niger; assay: Antifungal activity against Aspergillus niger after 48 hrs by CLSI-M27-A3 method; type: functional
[8] = tested on: Aspergillus flavus; assay: Antifungal activity against Aspergillus flavus after 48 hrs by CLSI-M27-A3 method; type: functional
[9] = tested on: Aspergillus terreus; assay: Antifungal activity against Aspergillus terreus after 48 hrs by CLSI-M27-A3 method; type: functional
[10] = tested on: Rhizopus arrhizus; assay: Antifungal activity against Rhizopus oryzae after 48 hrs by CLSI-M27-A3 method; type: functional
[11] = Toxicity against human RBC assessed as hemolytic activity at 6 ug/ml after 1 to 21 hrs; type: cell-based; settings: erythrocyte
[12] = tested on: MEF; assay: Cytotoxicity against mouse MEF cells assessed as cell viability after 24 hrs by MTT assay; type: cell-based
[13] = Toxicity in iv dosed ICR mouse; type: organism-based; settings: in vivo
[14] = tested on: Candida albicans; assay: Antifungal activity against Candida albicans CBS 562 assessed as viable cells at 2 times MIC after 2 hrs by time kill analysis relative to control; type: functional
[15] = tested on: Mus musculus; assay: Metabolic stability in ICR mouse assessed as hydrolysis at 1 mg/kg, iv after 24 hrs by HPLC analysis; type: ADME, organism-based; settings: in vivo
[16] = tested on: Mus musculus; assay: Metabolic stability in ICR mouse at 1 mg/kg, iv after 48 hrs by HPLC analysis; type: ADME, organism-based; settings: in vivo
[17] = Elimination rate constant in ICR mouse at 1 mg/kg, iv by HPLC analysis; type: ADME, organism-based; settings: in vivo
[18] = Elimination half life in ICR mouse at 1 mg/kg, iv by HPLC analysis; type: ADME, organism-based; settings: in vivo, read-out: beta t1/2 (converted)
[19] = Volume of distribution in ICR mouse at 1 mg/kg, iv after 24 hrs by HPLC analysis; type: ADME, organism-based; settings: in vivo
[20] = Clearance in ICR mouse at 1 mg/kg, iv after 24 hrs by HPLC analysis; type: ADME, organism-based; settings: in vivo
[21] = tested on: Mus musculus; assay: AUC(0 to 24 hrs) in ICR mouse at 1 mg/kg, iv after 24 hrs by HPLC analysis; type: ADME, organism-based; parameters: dose 1 mg/kg, time < 24 hr, route intravenous; settings: in vivo
[22] = Mean residence time(0 to 24 hrs) in ICR mouse at 7.5 mg/kg, iv after 24 hrs by HPLC analysis; type: ADME, organism-based; settings: in vivo
[23] = Fraction unbound in ICR mouse plasma by HPLC analysis; type: ADME, cell-free
[24] = tested on: Candida albicans; assay: Antifungal activity against Candida albicans CBS 562 infected in ICR mouse assessed as increase in survival rate of animal at 1 mg/kg after 24 days; type: functional, organism-based
[25] = tested on: Candida albicans; assay: Antifungal activity against Candida albicans CBS 562 infected in ICR mouse assessed as increase in survival rate of animal at 1.75 mg/kg after 24 days; type: functional, organism-based
[26] = tested on: Candida albicans; assay: Antifungal activity against Candida albicans CBS 562 infected in ICR mouse assessed as increase in survival rate of animal at 3.5 mg/kg after 24 days; type: functional, organism-based
[27] = tested on: Candida albicans; assay: Antifungal activity against Candida albicans CBS 562 infected in ICR mouse assessed as increase in survival rate of animal at 7 mg/kg after 24 days; type: functional, organism-based
[28] = tested on: Candida albicans; assay: Antifungal activity against Candida albicans CBS 562 infected in ICR mouse assessed as fungal burden in mouse kidney at 1 mg/kg after 24 hrs; type: functional, organism-based
[29] = tested on: Candida albicans; assay: Antifungal activity against Candida albicans CBS 562 infected in ICR mouse assessed as fungal burden in mouse kidney at 1.75 mg/kg after 24 hrs; type: functional, organism-based
[30] = tested on: Candida albicans; assay: Antifungal activity against Candida albicans CBS 562 infected in ICR mouse assessed as fungal burden in mouse kidney at 3.5 mg/kg after 24 hrs; type: functional, organism-based
[31] = tested on: Candida albicans; assay: Antifungal activity against Candida albicans CBS 562 infected in ICR mouse assessed as fungal burden in mouse kidney at 7 mg/kg after 24 hrs; type: functional, organism-based
[32] = tested on: Candida albicans; assay: Antifungal activity against Candida albicans CBS 562 infected in ICR mouse assessed as fungal burden in mouse spleen at 1 mg/kg after 24 hrs; type: functional, organism-based
[33] = tested on: Candida albicans; assay: Antifungal activity against Candida albicans CBS 562 infected in ICR mouse assessed as fungal burden in mouse spleen at 1.75 mg/kg after 24 hrs; type: functional, organism-based
[34] = tested on: Candida albicans; assay: Antifungal activity against Candida albicans CBS 562 infected in ICR mouse assessed as fungal burden in mouse spleen at 3.5 mg/kg after 24 hrs; type: functional, organism-based
[35] = tested on: Candida albicans; assay: Antifungal activity against Candida albicans CBS 562 infected in ICR mouse assessed as fungal burden in mouse spleen at 7 mg/kg after 24 hrs; type: functional, organism-based
[36] = tested on: Serum; assay: Metabolic stability in mouse serum assessed as hydrolysis after 24 hrs by HPLC analysis; type: ADME
[37] = tested on: MEF; assay: Cytotoxicity against mouse MEF cells assessed as cell viability at 1000 ug/ml after 24 hrs by MTT assay; type: cell-based
[38] = Elimination half life in ICR mouse at 7.5 mg/kg, iv by HPLC analysis; type: ADME, organism-based; settings: in vivo, read-out: beta t1/2 (converted)
[39] = tested on: Mus musculus; assay: Metabolic stability in ICR mouse assessed as hydrolysis at 7.5 mg/kg, iv after 24 hrs by HPLC analysis; type: ADME, organism-based; settings: in vivo
[40] = tested on: Mus musculus; assay: Metabolic stability in ICR mouse at 7.5 mg/kg, iv after 48 hrs by HPLC analysis; type: ADME, organism-based; settings: in vivo
[41] = Elimination rate constant in ICR mouse at 7.5 mg/kg, iv by HPLC analysis; type: ADME, organism-based; settings: in vivo
[42] = Volume of distribution in ICR mouse at 7.5 mg/kg, iv after 24 hrs by HPLC analysis; type: ADME, organism-based; settings: in vivo
[43] = Clearance in ICR mouse at 7.5 mg/kg, iv after 24 hrs by HPLC analysis; type: ADME, organism-based; settings: in vivo
[44] = AUC(0 to 24 hrs) in ICR mouse at 7.5 mg/kg, iv after 24 hrs by HPLC analysis; type: ADME, organism-based; parameters: time < 24 hr, dose 7.5 mg/kg, route intravenous; settings: in vivo
[45] = Mean residence time(0 to 24 hrs) in ICR mouse at 1 mg/kg, iv after 24 hrs by HPLC analysis; type: ADME, organism-based; settings: in vivo

## C[C@@H]1[C@H](O)[C@@H](C)/C=C/C=C/C=C/C=C/C=C/C=C/C=C/[C@H](O[C@@H]2O[C@H](C)[C@@H](O)[C@H](NC(=O)CCOCCOCCOCCOCCOCCOCCOCCOCCN)[C@@H]2O)C[C@@H]2O[C@](O)(C[C@@H](O)C[C@@H](O)[C@H](O)CC[C@@H](O)C[C@@H](O)CC(=O)O[C@H]1C)C[C@H](O)[C@H]2C(=O)O
[1]
  solubility: 5500 µg/mL (≈ 4080 µM)
[2]
  degraded at 24 h: 0.5%
[3]
  Stability: Stable
[4]
  MFC: 4 µg/mL (≈ 2.97 µM)
  MIC: 1 µg/mL (≈ 0.742 µM)
[5]
  MFC: 8 µg/mL (≈ 5.94 µM)
  MIC: 4 µg/mL (≈ 2.97 µM)
[6]
  MFC: 4 µg/mL (≈ 2.97 µM)
  MIC: 4 µg/mL (≈ 2.97 µM)
[7]
  MFC: 1 µg/mL (≈ 0.742 µM)
  MIC: 1 µg/mL (≈ 0.742 µM)
[8]
  MFC: 4 µg/mL (≈ 2.97 µM)
  MIC: 4 µg/mL (≈ 2.97 µM)
[9]
  MFC: 32 µg/mL (≈ 23.7 µM)
  MIC: 32 µg/mL (≈ 23.7 µM)
[10]
  MFC: 8000 µg/mL (≈ 5940 µM)
  MIC: 8 µg/mL (≈ 5.94 µM)
[11]
  Activity: Toxic
[12]
  IC50: 280 µg/mL (≈ 208 µM)
[13]
  MTD: 22 mg/kg

## C[C@@H]1[C@H](O)[C@@H](C)/C=C/C=C/C=C/C=C/C=C/C=C/C=C/[C@H](O[C@@H]2O[C@H](C)[C@@H](O)[C@H](N)[C@@H]2O)C[C@@H]2O[C@](O)(C[C@@H](O)C[C@@H](O)[C@H](O)CC[C@@H](O)C[C@@H](O)CC(=O)O[C@H]1C)C[C@H](O)[C@H]2C(=O)O [AMPHOTERICIN B]
[1]
  solubility: < 1 µg/mL
[4]
  MFC: 0.5 µg/mL (≈ 0.541 µM)
  MIC: 0.25 µg/mL (≈ 0.271 µM)
[5]
  MFC: 1 µg/mL (≈ 1.08 µM)
  MIC: 0.5 µg/mL (≈ 0.541 µM)
[6]
  MFC: 0.5 µg/mL (≈ 0.541 µM)
  MIC: 0.25 µg/mL (≈ 0.271 µM)
[7]
  MFC: 0.5 µg/mL (≈ 0.541 µM)
  MIC: 0.5 µg/mL (≈ 0.541 µM)
[8]
  MFC: 0.5 µg/mL (≈ 0.541 µM)
  MIC: 0.5 µg/mL (≈ 0.541 µM)
[9]
  MFC: 4 µg/mL (≈ 4.33 µM)
  MIC: 2 µg/mL (≈ 2.16 µM)
[10]
  MFC: 250 µg/mL (≈ 271 µM)
  MIC: 0.25 µg/mL (≈ 0.271 µM)
[14]
  Activity: 100%
[11]
  Activity: Toxic
[12]
  IC50: 6.6 µg/mL (≈ 7.14 µM)
[13]
  MTD: 1.1 mg/kg
[15]
  Stability: Stable
[16]
  Stability: Unstable
[17]
  k el: 1.19e-05 s⁻¹
[18]
  half-life: 16 h
[19]
  Vd: 0.006 L
[20]
  clearance: 0.00417 mL/min
[21]
  AUC: 63.983 µg·h/mL
[22]
  MRT last: 9.66 h
[23]
  fraction unbound: 0.11
[24]
  Activity: Active
[25]
  Activity: Active
[26]
  Activity: Active
[27]
  Activity: Active
[28]
  Activity: Active
[29]
  Activity: Active
[30]
  Activity: Active
[31]
  Activity: Active
[32]
  Activity: Active
[33]
  Activity: Active
[34]
  Activity: Active
[35]
  Activity: Active

## COC(=O)[C@H]1[C@@H]2C[C@@H](O[C@@H]3O[C@H](C)[C@@H](O)[C@H](NC(=O)CCOCCOCCOCCOCCOCCOCCOCCOCCN)[C@@H]3O)/C=C/C=C/C=C/C=C/C=C/C=C/C=C/[C@H](C)[C@@H](O)[C@@H](C)[C@H](C)OC(=O)C[C@H](O)C[C@H](O)CC[C@@H](O)[C@H](O)C[C@H](O)C[C@](O)(C[C@@H]1O)O2
[1]
  solubility: 700 µg/mL (≈ 514 µM)
[2]
  degraded at 24 h: 0.8%
[3]
  Stability: Stable
[36]
  Stability: Stable
[4]
  MFC: 2 µg/mL (≈ 1.47 µM)
  MIC: 1 µg/mL (≈ 0.734 µM)
[5]
  MFC: 4 µg/mL (≈ 2.94 µM)
  MIC: 2 µg/mL (≈ 1.47 µM)
[6]
  MFC: 2 µg/mL (≈ 1.47 µM)
  MIC: 1 µg/mL (≈ 0.734 µM)
[7]
  MFC: 2 µg/mL (≈ 1.47 µM)
  MIC: 2 µg/mL (≈ 1.47 µM)
[8]
  MFC: 2 µg/mL (≈ 1.47 µM)
  MIC: 2 µg/mL (≈ 1.47 µM)
[9]
  MFC: 16 µg/mL (≈ 11.8 µM)
  MIC: 16 µg/mL (≈ 11.8 µM)
[10]
  MFC: 4000 µg/mL (≈ 2940 µM)
  MIC: 4 µg/mL (≈ 2.94 µM)
[14]
  Activity: 100%
[11]
  Activity: Non-toxic
[13]
  MTD: 42 mg/kg
[37]
  Activity: Non-toxic
[38]
  half-life: 3.15 h
[39]
  Stability: Stable
[40]
  Stability: Unstable
[41]
  k el: 6.11e-05 s⁻¹
[42]
  Vd: 0.002 L
[43]
  clearance: 0.00847 mL/min
[44]
  AUC(0-t) at 24 h: 421 µg·h/mL
[45]
  MRT last: 5.43 h
[23]
  fraction unbound: 0.9
[24]
  Activity: Active
[25]
  Activity: Active
[26]
  Activity: Active
[27]
  Activity: Active
[28]
  Activity: Active
[29]
  Activity: Active
[30]
  Activity: Active
[31]
  Activity: Active
[32]
  Activity: Active
[33]
  Activity: Active
[34]
  Activity: Active
[35]
  Activity: Active
